{"data": "Published values collected from several papers", "target": "Mitogen-activated protein kinase 10 (MAPK10, Homo sapiens, UniProt P53779)"}
{"Compound": "COc1ncccc1-c1cnn2ccc(N3CCN(C(=O)OC(C)C)CC3)nc12", "effect on": "binding", "method": "competition with immobilised ligand", "tested at": "1 µM", "endpoint": "remaining binding", "result": "100%"}
{"Compound": "O=c1[nH]c2ccccc2n1C1CCN(Cc2ccc(-c3[nH]c4cc5ncnc5cc4nc3-c3ccccc3)cc2)CC1", "effect on": "cell-free assay", "tested at": "0.5 µM", "endpoint": "remaining signal", "result": "96%"}
{"Compound": "Nc1ncc(-c2nc(N3CCOCC3)nc(N3CCOCC3)n2)c(C(F)F)n1", "effect on": "binding", "method": "competition with immobilised ligand", "tested at": "10 µM", "endpoint": "remaining binding", "result": "90%"}
{"Compound": "N#CC1(c2ccccn2)CCN(Cc2cc(C(=O)O)c(=O)n3ccccc23)CC1", "effect on": "cell-free assay", "method": "competition with immobilised ligand", "tested at": "1 µM", "endpoint": "remaining binding", "result": "82%"}
{"Compound": "Cn1cc(-c2cc(F)cc(N3CCn4c(cc5c4CCCC5)C3=O)c2CO)cc(Nc2ccc(N3CCN(C4COC4)CC3)cn2)c1=O", "effect on": "enzyme activity", "mode": "inhibitor", "tested at": "0.1 µM", "endpoint": "inhibition", "result": "5%"}
{"Compound": "Cc1nn(C)cc1-c1nc2c(N3CCN(Cc4ccc(Cl)cc4)CC3)c(Cl)cnc2[nH]1", "effect on": "binding", "method": "competition with immobilised ligand", "tested at": "1 µM", "endpoint": "remaining binding", "result": "100%"}
{"Compound": "NC(=O)c1nc(Nc2ccccc2)sc1NC(=O)C1CCCCC1", "effect on": "cell-free assay", "method": "competition with immobilised ligand", "tested at": "10 µM", "endpoint": "remaining binding", "result": "5.4%"}
{"Compound": "CC(C)(C)c1cc(C=C(C#N)C#N)cc(Br)c1O", "effect on": "enzyme activity", "mode": "inhibitor", "tested at": "0.5 µM", "endpoint": "remaining activity", "result": "92.5%"}
{"Compound": "COc1cc(Nc2ncc(F)c(Nc3ccc4c(n3)NC(=O)C(C)(C)O4)n2)cc(OC)c1OC", "effect on": "binding", "method": "competition with immobilised ligand", "tested at": "10 µM", "endpoint": "inhibition", "result": "100%"}
{"Compound": "Cn1cncc1[C@](O)(COc1ccc(C#N)cc1-c1ccc(OC(F)(F)F)cc1)c1ccc(C#N)cc1", "effect on": "cell-free assay", "method": "competition with immobilised ligand", "tested at": "1 µM", "endpoint": "remaining binding", "result": "70%"}
